{"source": "ChEMBL document CHEMBL3826950", "about": "“Design and development of new class of Mycobacterium tuberculosisl-alanine dehydrogenase inhibitors” (Bioorg Med Chem, 2016)", "key": {"[1]": {"test": "Inhibition of Mycobacterium tuberculosis L-AlaDH assessed as NADH production by spectrophotometric method", "procedure,_shortened": "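Oxidative deamination of L-alanine to pyruvate was followed by NADH absorbance at 340 nm at 37 °C. Background was read from reaction mix without enzyme. Compounds were tested across a 25 to 0.5 range to derive IC50.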"}, "[2]": {"test": "Cytotoxicity against mouse RAW264.7 cells assessed as reduction in cell viability at 25 uM measured after 48 hrs by MTT assay", "type": "cell-based", "conditions": "read-out: INH", "procedure,_shortened": "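RAW 264.7 cells were grown in RPMI with 10% FBS and penicillin/streptomycin, seeded at about 5000 cells/well on poly-L-lysine, and held 24 h at 37 °C in 5% CO2. Compound exposure lasted 48 h. MTT (0.5 mg/ml) was added for 3 h and formazan was read at 595 nm.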"}, "[3]": {"system": "Mycobacterium tuberculosis", "test": "Antibacterial activity against actively replicative Mycobacterium tuberculosis H37Rv measured after 7 days by MABA assay", "type": "functional", "conditions": "168 h", "procedure,_shortened": "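Serial two-fold dilutions in 7H9-S were tested against replicating M. tuberculosis H37Rv (ATCC 27294) at 37 °C for 7 days. Alamar blue was then added and plates were incubated overnight. MIC was the lowest concentration that prevented the blue-to-pink colour change.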"}, "[4]": {"system": "Mycobacterium tuberculosis", "test": "Antibacterial activity against nutrient-starved dormant Mycobacterium tuberculosis H37Rv assessed in log reduction in bacterial count at 10 ug/ml measured after 7 days by MPN assay relative to control", "type": "functional", "procedure,_shortened": "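H37Rv was grown in 7H9/OADC, washed, and starved in PBS in sealed bottles at 37 °C for 6 weeks. The starved culture was treated for 7 days at 37 °C, then diluted 10-fold to 10^-6 in 7H9/OADC and plated in triplicate. After 28 days at 37 °C, wells with growth were scored and MPN was calculated (n = 3).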"}}, "note": "Active and inactive are the calls of the source. The rule behind the calls is not given here."}
{"smiles": "O=C(NN1C(C(=O)Nc2ccc(Br)cc2)CC1C(=O)Nc1ccc(Br)cc1)c1ccncc1", "note": "(centres undefined)", "values": [{"measurement": "IC50", "setting": "[1]", "result": "> 25", "unit": "µM"}, {"measurement": "cytotoxicity at 48 h, 25 µM", "setting": "[2]", "result": 19.7, "unit": "%"}, {"measurement": "MIC", "setting": "[3]", "result": 2.72, "unit": "µM"}, {"measurement": "Activity", "setting": "[4]", "result": "inactive"}]}
{"smiles": "Cc1cccc(C)c1NC(=O)C1CC(C(=O)Nc2c(C)cccc2C)N1NC(=O)c1ccncc1", "note": "(centres undefined)", "values": [{"measurement": "IC50", "setting": "[1]", "result": 9.69, "unit": "µM"}, {"measurement": "cytotoxicity at 48 h, 25 µM", "setting": "[2]", "result": 26.6, "unit": "%"}, {"measurement": "MIC", "setting": "[3]", "result": 3.31, "unit": "µM"}]}
{"smiles": "O=C(NN1C(C(=O)NCc2ccccc2)CC1C(=O)NCc1ccccc1)c1ccncc1", "note": "(centres undefined)", "values": [{"measurement": "IC50", "setting": "[1]", "result": 10.2, "unit": "µM"}, {"measurement": "cytotoxicity at 48 h, 25 µM", "setting": "[2]", "result": 49.3, "unit": "%"}, {"measurement": "MIC", "setting": "[3]", "result": 28.2, "unit": "µM"}]}
{"smiles": "COc1c(N2C[C@@H]3CCCN[C@@H]3C2)c(F)cc2c(=O)c(C(=O)O)cn(C3CC3)c12", "note": "[MOXIFLOXACIN]", "values": [{"measurement": "MIC", "setting": "[3]", "result": 1.24, "unit": "µM"}, {"measurement": "Log reduction in bacterial count", "setting": "[4]", "result": 2.8}]}
{"smiles": "NNC(=O)c1ccncc1", "note": "[ISONIAZID]", "values": [{"measurement": "MIC", "setting": "[3]", "result": 0.72, "unit": "µM"}, {"measurement": "Log reduction in bacterial count", "setting": "[4]", "result": 1.5}]}
{"smiles": "COc1ccc(C(=O)Nc2ccccc2)cc1Nc1nc(Nc2ccccn2)nc2ncccc12", "values": [{"measurement": "IC50", "setting": "[1]", "result": 22.1, "unit": "µM"}]}
{"smiles": "COc1ccc(NC(=O)C2CC(C(=O)Nc3ccc(OC)cc3OC)N2NC(=O)c2ccncc2)c(OC)c1", "note": "(centres undefined)", "values": [{"measurement": "IC50", "setting": "[1]", "result": 11.7, "unit": "µM"}, {"measurement": "cytotoxicity at 48 h, 25 µM", "setting": "[2]", "result": 48.9, "unit": "%"}, {"measurement": "MIC", "setting": "[3]", "result": 46.7, "unit": "µM"}]}
{"smiles": "O=C(NN1C(C(=O)Nc2ccc(Cl)cc2)CC1C(=O)Nc1ccc(Cl)cc1)c1ccncc1", "note": "(centres undefined)", "values": [{"measurement": "IC50", "setting": "[1]", "result": 5.56, "unit": "µM"}, {"measurement": "cytotoxicity at 48 h, 25 µM", "setting": "[2]", "result": 32.9, "unit": "%"}, {"measurement": "MIC", "setting": "[3]", "result": 51.6, "unit": "µM"}]}
{"smiles": "CO[C@H]1/C=C/O[C@@]2(C)Oc3c(C)c(O)c4c(O)c(c(/C=N/N5CCN(C)CC5)c(O)c4c3C2=O)NC(=O)/C(C)=C\\C=C\\[C@H](C)[C@H](O)[C@@H](C)[C@@H](O)[C@@H](C)[C@H](OC(C)=O)[C@@H]1C", "note": "[RIFAMPIN]", "values": [{"measurement": "MIC", "setting": "[3]", "result": 0.15, "unit": "µM"}, {"measurement": "Log reduction in bacterial count", "setting": "[4]", "result": 2.2}]}
{"smiles": "CC[C@@H](CO)NCCN[C@@H](CC)CO", "note": "[ETHAMBUTOL]", "values": [{"measurement": "MIC", "setting": "[3]", "result": 7.64, "unit": "µM"}]}
{"smiles": "Cc1cccc(NC(=O)C2CC(C(=O)Nc3cccc(C)n3)N2NC(=O)c2ccncc2)n1", "note": "(centres undefined)", "values": [{"measurement": "IC50", "setting": "[1]", "result": 14.6, "unit": "µM"}, {"measurement": "cytotoxicity at 48 h, 25 µM", "setting": "[2]", "result": 3.89, "unit": "%"}, {"measurement": "MIC", "setting": "[3]", "result": 3.51, "unit": "µM"}]}
{"smiles": "O=C(NN1C(C(=O)NCCc2ccccc2)CC1C(=O)NCCc1ccccc1)c1ccncc1", "note": "(centres undefined)", "values": [{"measurement": "IC50", "setting": "[1]", "result": 4.75, "unit": "µM"}, {"measurement": "cytotoxicity at 48 h, 25 µM", "setting": "[2]", "result": 42.3, "unit": "%"}, {"measurement": "MIC", "setting": "[3]", "result": 26.5, "unit": "µM"}]}
{"smiles": "Cc1ccc(NC(=O)C2CC(C(=O)Nc3ccc(C)cc3C)N2NC(=O)c2ccncc2)c(C)c1", "note": "(centres undefined)", "values": [{"measurement": "IC50", "setting": "[1]", "result": 4.38, "unit": "µM"}, {"measurement": "cytotoxicity at 48 h, 25 µM", "setting": "[2]", "result": 19.3, "unit": "%"}, {"measurement": "MIC", "setting": "[3]", "result": 13.3, "unit": "µM"}]}
{"smiles": "O=C(NN1C(C(=O)Nc2ccccc2)CC1C(=O)Nc1ccccc1)c1ccncc1", "note": "(centres undefined)", "values": [{"measurement": "IC50", "setting": "[1]", "result": 9.22, "unit": "µM"}, {"measurement": "cytotoxicity at 48 h, 25 µM", "setting": "[2]", "result": 19.8, "unit": "%"}, {"measurement": "MIC", "setting": "[3]", "result": 15.1, "unit": "µM"}, {"measurement": "Log reduction in bacterial count", "setting": "[4]", "result": 1.6}]}
{"smiles": "O=C(NN1C(C(=O)Nc2nc3ccccc3s2)CC1C(=O)Nc1nc2ccccc2s1)c1ccncc1", "note": "(centres undefined)", "values": [{"measurement": "IC50", "setting": "[1]", "result": 3.83, "unit": "µM"}, {"measurement": "cytotoxicity at 48 h, 25 µM", "setting": "[2]", "result": 34.7, "unit": "%"}, {"measurement": "MIC", "setting": "[3]", "result": 11.8, "unit": "µM"}, {"measurement": "Log reduction in bacterial count", "setting": "[4]", "result": 2}]}
{"smiles": "Cc1ccc2[nH]c(/C(C#N)=C/c3ccc(-c4cc(C(=O)O)cc(C(=O)O)c4)o3)nc2c1", "values": [{"measurement": "IC50", "setting": "[1]", "result": 15.6, "unit": "µM"}]}
{"smiles": "O=C(NN1C(C(=O)Nc2ccc(Cl)c(Cl)c2)CC1C(=O)Nc1ccc(Cl)c(Cl)c1)c1ccncc1", "note": "(centres undefined)", "values": [{"measurement": "IC50", "setting": "[1]", "result": 13.7, "unit": "µM"}, {"measurement": "cytotoxicity at 48 h, 25 µM", "setting": "[2]", "result": 49.5, "unit": "%"}, {"measurement": "MIC", "setting": "[3]", "result": 1.41, "unit": "µM"}]}
{"smiles": "O=C(NN1C(C(=O)Nc2nc3ccccc3s2)CC1C(=O)Nc1nc2ccccc2s1)c1ccccc1", "note": "(centres undefined)", "values": [{"measurement": "IC50", "setting": "[1]", "result": "> 25", "unit": "µM"}, {"measurement": "cytotoxicity at 48 h, 25 µM", "setting": "[2]", "result": 12.3, "unit": "%"}, {"measurement": "MIC", "setting": "[3]", "result": 5.93, "unit": "µM"}, {"measurement": "Activity", "setting": "[4]", "result": "inactive"}]}
{"smiles": "COc1ccc(Nc2nc(Nc3ccc4c(=O)[nH][nH]c(=O)c4c3)c3cccnc3n2)cc1", "values": [{"measurement": "IC50", "setting": "[1]", "result": 23.3, "unit": "µM"}]}
{"smiles": "Cc1cccc(/C=N/NC2=Nc3[nH]c4ccc(C)cc4c3NN2)c1", "values": [{"measurement": "IC50", "setting": "[1]", "result": 18.2, "unit": "µM"}]}
{"smiles": "O=C(NN1C(C(=O)Nc2ccccn2)CC1C(=O)Nc1ccccn1)c1ccncc1", "note": "(centres undefined)", "values": [{"measurement": "IC50", "setting": "[1]", "result": 9.47, "unit": "µM"}, {"measurement": "cytotoxicity at 48 h, 25 µM", "setting": "[2]", "result": 7.68, "unit": "%"}, {"measurement": "MIC", "setting": "[3]", "result": 3.74, "unit": "µM"}]}
